Source: PubChem (several laboratories)
Hep lipid drop: inhibitors of hepatocyte lipid droplet formation, primary screen, imaging, high-throughput imaging, BODIPY stain; AML12 mouse hepatocytes, oleate lipid droplets; inhibition, % at 6.5 µM; 0.4% of 240,000 active;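 active = lipid droplet intensity inhibited by at least 50%, with more than 500 cells counted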
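System: AML12 hepatocytes (mouse). Probe or stimulus: oleic acid at 100 µM to induce lipid droplet formation. Times: overnight treatment with compound plus oleate. Detection: Image-based BODIPY and DAPI two-channel analysis. Evaluation: percent inhibition of filter-corrected integrated lipid droplet intensity per well.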
TMEM16A act: TMEM16A chloride channel activators or potentiators, primary screen, cell-based, HTS | HEK293 TMEM16A/YFP-H148Q/I152L, iodide quench fluorescence; stronger effect = lower value | B-score at 10 µM | Anoctamin-1 (Mus musculus), Q8BHY3 | 0.3% of 340,000 active;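 active = fluorescence-ratio B-score plate-corrected deviation score at least 3 library SD below zero, with starting fluorescence score within 5 deviations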;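 note: channel opened by trigger with iodide after compound preincubation; score built on the fluorescence ratio of max minus min over baseline; more negative score means more quench and so TMEM16A activation or potentiation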
Target sequence (Q8BHY3 whole entry, looked up): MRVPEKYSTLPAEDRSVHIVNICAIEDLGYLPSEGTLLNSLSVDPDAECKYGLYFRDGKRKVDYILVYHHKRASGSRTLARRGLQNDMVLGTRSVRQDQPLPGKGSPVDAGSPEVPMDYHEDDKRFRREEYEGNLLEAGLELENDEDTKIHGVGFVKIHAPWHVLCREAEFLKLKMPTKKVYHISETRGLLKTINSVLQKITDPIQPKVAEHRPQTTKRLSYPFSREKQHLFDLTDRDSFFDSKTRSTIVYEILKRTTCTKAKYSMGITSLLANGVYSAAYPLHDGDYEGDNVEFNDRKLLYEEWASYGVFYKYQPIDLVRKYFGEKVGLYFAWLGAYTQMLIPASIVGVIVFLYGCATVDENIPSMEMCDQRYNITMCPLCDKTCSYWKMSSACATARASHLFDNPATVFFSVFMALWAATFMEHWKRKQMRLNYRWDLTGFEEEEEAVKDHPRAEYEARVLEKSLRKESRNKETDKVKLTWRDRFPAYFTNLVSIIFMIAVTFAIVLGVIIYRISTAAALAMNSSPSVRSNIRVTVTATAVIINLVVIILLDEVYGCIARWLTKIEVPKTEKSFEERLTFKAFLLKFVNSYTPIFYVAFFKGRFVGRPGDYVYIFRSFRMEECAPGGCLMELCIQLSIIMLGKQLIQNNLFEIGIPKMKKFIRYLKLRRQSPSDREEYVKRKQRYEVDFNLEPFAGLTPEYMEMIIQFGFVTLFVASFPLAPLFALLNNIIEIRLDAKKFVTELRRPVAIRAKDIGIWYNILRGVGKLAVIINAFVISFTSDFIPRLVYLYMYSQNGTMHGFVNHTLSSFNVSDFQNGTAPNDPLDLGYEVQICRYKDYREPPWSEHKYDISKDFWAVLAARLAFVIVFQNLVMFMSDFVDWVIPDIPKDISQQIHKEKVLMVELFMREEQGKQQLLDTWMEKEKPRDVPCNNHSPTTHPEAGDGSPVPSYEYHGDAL
CHOP UPR activ: activators of apoptotic CHOP UPR arm, primary screen, cell-based, CHO-CHOP luciferase reporter, luminescence, uHTS. UPR activation; percent of tunicamycin response over DMSO baseline. activation, % at 10 µM. 0.34% of 330,000 active;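 active = at 10 µM dose, activation of 40% or more, normalized to positive control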
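assay system = CHO CHOP reporter cells | amount = 500 CHO-CHOP cells per well | buffer or medium = F12 with 10% FBS | incubation = 16-18 h cell attachment, then 6 h compound exposure, 37 °C | detection = luminescence read with Steady-Glo | read-out = percent activation relative to tunicamycin control | controls = tunicamycin high control, DMSO low control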
CHOP inhibitor: inhibitors of CHOP promoter induction, primary screen, cell-based, unfolded protein response, luciferase reporter; CHO-K1 CHOP-promoter luciferase, tunicamycin-induced, 15-18 h; inhibition, % at 10 µM; 3.8% of 220,000 active; AID 2732, 2010;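 active = compounds that reduced the stress-induced luciferase reporter signal by more than about 70% of percent inhibition, limit read from the data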
TMEM16A inh: TMEM16A chloride channel inhibitors, primary screen, cell-based, HTS; Anoctamin-1 (Mus musculus), Q8BHY3; HEK293 TMEM16A/YFP iodide influx fluorescence, ionomycin; normalized B-score (activity score, 25-100; higher = stronger inhibition) at 10 µM; 1.2% of 310,000 active; AID 588511, 2011;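 active = ratio plate-corrected score three or more library SD toward inhibition, starting fluorescence score within five deviations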;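 note: score derived from kinetic fluorescence span divided by baseline fluorescence per well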
UPR XBP1 act: activators of adaptive XBP1 UPR arm, primary screen, cell-based, CHO-XBP1 luciferase reporter, luminescence, uHTS; IRE1-XBP1 UPR activation; percent of tunicamycin response, DMSO as zero; AID 463104, 2010; 0.33% of 330,000 active; activation, % at 20 µM;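 active = versus positive control, 20 µM dose yields 30% or more activation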
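Assay system: CHO-XBP1 luciferase reporter cells; Schedule: 6 h treatment, 37 °C; Detection: glow luminescence from Steady-Glo reagent; Benchmarks: high control tunicamycin 10 µg/mL final, low control DMSO vehicle only.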
Each line names hits and unclear results; the compound was inactive in the other large screens. A selection: hits, their analogues and other compounds. The true share with any hit is near 4.2%.

CC(C)(C)c1ccc(-c2nnc(SCCC#N)n2C2CCCC2)cc1	CHOP inhibitor 72
COc1ccc(NC(=O)CN(C)C(=O)Cc2ccc3c(c2)CCC3)cc1	none (no result: CHOP inhibitor)
Cc1cc(C)n(/N=C/c2c[nH]c3ccccc23)c(=O)c1	none (no result: Hep lipid drop)
CCN1CCN(c2nc(SC)nc3sc4c(c23)CC(C)(C)OC4)CC1	none (no result: Hep lipid drop, CHOP UPR activ, TMEM16A inh, UPR XBP1 act)
Cc1cc(Cl)c2oc(C(=O)N(C)Cc3nccn3C)c(C)c2c1	none (no result: CHOP inhibitor, TMEM16A inh)
Cc1cc(NC(=O)Cc2ccccc2[N+](=O)[O-])no1	none (no result: CHOP inhibitor)
CC1CCN(C(=O)c2cc3nc(-c4ccccc4)cc(-c4ccccc4)n3n2)CC1	CHOP inhibitor 75.3
S=C1NC2(CCCCC2)NN1c1ccccc1	TMEM16A act -5
CC(C)Nc1ncnc2c1cnn2-c1ccc(Cl)cc1	CHOP inhibitor 75
CC1=CCP(=O)(c2ccccc2)C1 (stereo not given)	CHOP inhibitor 72.3 (no result: Hep lipid drop)
CC(C)(C)c1ccc(-n2nc(C#N)c(Cl)cc2=O)cc1	CHOP inhibitor 108 (no result: TMEM16A inh)
COC(=O)c1ccsc1NC(=O)CN1CCN(Cc2ccc3c(c2)OCO3)CC1	none (no result: Hep lipid drop)
COc1ccc(C(=O)Nc2cc(C)c3c(=O)oc4ccccc4c3n2)cc1	CHOP inhibitor 88
COc1ccc(CCNC(=O)C(=O)NCC2CCCN2S(=O)(=O)c2ccccc2)cc1OC (stereo not given)	TMEM16A inh 25 (no result: Hep lipid drop, CHOP inhibitor)
CCCCC(NC(=O)COc1cc2c(c3oc(=O)cc(C)c13)CCC(C)(C)O2)C(=O)O (stereo not given)	none (no result: CHOP inhibitor)
CCOC(=O)CSc1nc2ccc(NC(C)=O)cc2s1	CHOP inhibitor 90 (no result: Hep lipid drop)
COc1ccccc1-[n+]1c(C)cc(/C=C2\Sc3ccccc3N2C)cc1C	CHOP inhibitor 81.8
N#Cc1c(N2CCN(C(=O)c3ccccc3)CC2)nc(-c2ccccc2)c2c1CCCC2	CHOP inhibitor 72
COC(=O)N/N=C/c1cc(Br)ccc1O	none
CC(C)Cn1c(N)c(C(=O)COC(=O)CCNS(=O)(=O)c2ccccc2)c(=O)n(C)c1=O	TMEM16A inh 25 (no result: Hep lipid drop, CHOP inhibitor)
Cc1ccc(-c2cc3nc(-c4ccccc4)cc(N)n3n2)cc1	CHOP inhibitor 78
Cc1nn(Cc2ccccc2)c(Cl)c1/C=N/NC(=O)CNc1cccc(C(F)(F)F)c1	CHOP inhibitor 94
Cc1ccc(NCC(=O)N/N=C/c2ccc(-c3cccc(C(F)(F)F)c3)o2)cc1	CHOP inhibitor 81
Cc1c(NC(=O)CSC(=S)N2CCCC2)c(=O)n(-c2ccccc2)n1C	none (no result: Hep lipid drop, CHOP inhibitor)
Fc1cc(NC(=S)NCc2ccc(CNC(=S)Nc3ccc(Cl)c(F)c3)cc2)ccc1Cl	CHOP inhibitor 84.4
S=C(Nc1ccc(Cl)cc1)c1nc2ccccc2s1	none (no result: Hep lipid drop)
O=C1N/C(=N\N=C\c2cccs2)SC1Cc1ccc(Cl)cc1 (stereo not given)	none
COC(=O)C(CCSC)NC(=O)CNS(=O)(=O)c1ccc(F)cc1 (stereo not given)	none (no result: Hep lipid drop)
CC(=O)c1ccc(NC(=O)CN2C(=O)NC3(CCc4ccccc43)C2=O)cc1 (stereo not given)	none (no result: Hep lipid drop, CHOP inhibitor, TMEM16A inh)
Cc1cccc(-c2nsc(SCC(=O)Nc3nccs3)n2)c1	CHOP inhibitor 87 (no result: Hep lipid drop)
COc1ccc(CN2C(=O)c3cccc4cccc2c34)cc1F	none (no result: CHOP inhibitor)
COCCn1c(-c2ccccc2)csc1=Nc1cccnc1	TMEM16A inh 25
O=C(CSc1ncnc2sc3c(c12)CCCC3)c1ccco1	none (no result: Hep lipid drop)
CC(C)Sc1nc2c(cnn2-c2ccccc2)c(=O)[nH]1	CHOP inhibitor 72
Oc1ccc(Cl)cc1Sc1cc(Cl)ccc1O	TMEM16A act -5.6 (no result: Hep lipid drop, CHOP UPR activ, CHOP inhibitor, TMEM16A inh, UPR XBP1 act)
Cc1cc(/C=N/NC(N)=S)c(C)n1-c1ccc(Cl)c(Cl)c1	none
COc1ccc(C(=O)O/N=C(\C)c2ccccc2)cc1	none
CCOC(=O)c1c(N)sc(C(O)(C(F)(F)F)C(F)(F)F)c1-c1ccc(F)cc1	CHOP inhibitor 78 (no result: Hep lipid drop)
CCCSc1cc(NCCOC(=O)CCC)c([N+](=O)[O-])c2nonc12	none
C#CCOCCOCCOCCNc1nc(N2CCN(C(=O)CCCCCCCCCCNC(=O)[C@H](CCCCN)n3cc(CCO)nn3)CC2)nc(N2CCN(C(=O)CCCCCCCCCCNC(=O)[C@H](CCCN=C(N)N)n3cc(C[C@@H](C)CC)nn3)CC2)n1	TMEM16A act -22, TMEM16A inh 100 (no result: Hep lipid drop, CHOP inhibitor)
COc1ccccc1-c1ccc(SCc2ccccc2F)nn1	TMEM16A inh 25
CCc1ccc(N2CC(C(=O)N/N=C/c3cccc([N+](=O)[O-])c3)CC2=O)cc1 (stereo not given)	CHOP inhibitor 83 (no result: Hep lipid drop)
CCn1c(=O)c(C(=O)NNS(=O)(=O)c2ccc(Cl)cc2)c(O)c2ccccc21	CHOP inhibitor 84
COC(=O)[C@@]12CCCN1[C@H](c1ccc(-c3ccccc3)cc1)[C@@H]1C(=O)N(C)C(=O)[C@@H]12	none (no result: Hep lipid drop, CHOP inhibitor)
O=C(O)C1CCCN1c1nc(-c2ccc(Cl)c(Cl)c2)cc(C(F)(F)F)n1 (stereo not given)	none (no result: Hep lipid drop, CHOP inhibitor, TMEM16A inh)
CC(C)C[C@H](NC(=O)c1nc[nH]c1C(=O)NC(c1ccccc1)c1ccccc1)C(=O)OC(C)(C)C	none
O=[N+]([O-])c1cc(-c2n[nH]c(-c3ccccc3)n2)cc([N+](=O)[O-])c1	CHOP inhibitor 94.0 (no result: Hep lipid drop)
Clc1ccc(-n2nnnc2-c2cnc3ccc(Cl)cc3c2-c2ccccc2)cc1	none
O=C(Nc1nc2ccccc2s1)C1CCCN1S(=O)(=O)c1ccc(Cl)cc1 (stereo not given)	CHOP inhibitor 92
COc1ccc(-c2cc3nc4n(c(=O)c3s2)CCC4)cc1	none
c1ccc(Cn2nnnc2C(c2cccs2)N2CCCCCC2)cc1 (stereo not given)	TMEM16A inh 100
Cn1c(/C(C#N)=C(\O)COc2ccc3ccccc3c2)nc2ccccc21	CHOP inhibitor 93.4 (no result: Hep lipid drop)
CCOC(=O)CSC1=C(C#N)C(=O)NC(c2ccc(OC)cc2)S1 (stereo not given)	none
c1ccc2nc(-c3nc4ccccc4o3)ccc2c1	CHOP inhibitor 71
CNC(=O)c1ccc(S(=O)(=O)c2ccc(Cl)cc2)c(NC(C)=O)c1	none (no result: CHOP inhibitor)
CC(C)(O)C(=O)N=Nc1c(O)[nH]c2ccccc12	none
C/C(=N/OC(=O)c1ccccc1Br)c1ccc(C)cc1	TMEM16A inh 25 (no result: CHOP inhibitor)
Cc1cc(C)cc(NCc2cc(=O)oc3cc(-c4ccccc4)c(O)cc23)c1	CHOP inhibitor 103.1
Nc1cc(C(=O)N2CCN(c3ccc([N+](=O)[O-])cc3)CC2)ccc1N1CC2CC(C1)c1cccc(=O)n1C2 (stereo not given)	none (no result: CHOP inhibitor)
CCOC(=O)c1ccc(NC(=O)Cn2ncc(Cl)c(Cl)c2=O)cc1	CHOP inhibitor 108
Cc1ccc(OC(=O)c2ccncc2)c(C)c1	none (no result: CHOP inhibitor)
Cc1ccc(O)c(C(=O)CC(=O)c2ccc(Cl)cc2)c1	none (no result: CHOP UPR activ, CHOP inhibitor, UPR XBP1 act)
